Measurements taken from ChEMBL document CHEMBL3414559, “Novel C-4 heteroaryl 13-cis-retinamide Mnk/AR degrading agents inhibit cell proliferation and migration and induce apoptosis in human breast and prostate cancer cells and suppress growth of MDA-MB-231 human breast and CWR22Rv1 human prostate tumor xenografts in mice” (J Med Chem, 2015).
The source made the active and inactive calls. The calls are words filed in the database; no cut-off is given here.

What was measured:
PC-3 = test: Inhibition of cell migration of human PC3 cells at 5 uM after 24 hrs by wound healing assay; format: functional, cell-based
Method in brief: (§1)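 Cells (5 × 10⁵ per well) grown to confluence, monolayer scratched at time zero, then exposed to 5 μM for 24 h; initial and final wounds photographed at 100×.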

MDA-MB-231 [1] = test: Inhibition of cell migration of human MDA-MB-231 cells at 5 uM after 24 hrs by wound healing assay; format: functional, cell-based; method in brief: as §1
MCF7 [2] = test: Reduction in peIF4E protein expression in human MCF7 cells at 0.63 uM to 20 uM after 24 hrs by SDS-PAGE and Western blotting method; format: functional, cell-based
Method in brief: (§2)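 MCF-7, MDA-MB-231 and MDA-MB-468 cells, kept in RPMI 1640 with 10% FBS, were exposed for 24 h to a range of concentrations, with DMSO vehicle controls. Equal protein from lysates was separated by SDS–PAGE and probed for Mnk1, Mnk2, peIF4E, eIF4E and cPARP. GAPDH reprobing served as loading control.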

[3] = Growth inhibition of human CWR22Rv1 cells by MTT assay; format: functional, CWR22R; conditions: 22Rv1
Method in brief: (§3)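 Cells grown in RPMI 1640 with 10% FBS, plated at 2500 cells/well, treated across a dose range; growth read by MTT. GI50 taken from dose–response curves by nonlinear regression, at least three independent experiments.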

MDA-MB-231 [4] = test: Antitumor activity against human MDA-MB-231 cells xenografted in nude mouse assessed as reduction in Mnk1/2 protein expression at 20 mg/kg, ip dosed once daily for 5 days per week for 28 days by SDS-PAGE and Western blotting method
MDA-MB-468 [5] = test: Reduction in Mnk1 protein expression in human MDA-MB-468 cells at 0.63 uM to 20 uM after 24 hrs by SDS-PAGE and Western blotting method; format: functional, cell-based
Method in brief: (§4)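 Breast cancer cells in RPMI 1640 with 10% FBS treated 24 h at indicated concentrations, DMSO vehicle control; equal protein loaded on SDS–PAGE and immunoblotted for Mnk1, Mnk2, peIF4E, eIF4E and cleaved PARP; blots reprobed for GAPDH as loading control.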

MDA-MB-231 [6] = test: Effect on total eIF4E protein expression in human MDA-MB-231 cells at 0.63 uM to 20 uM after 24 hrs by SDS-PAGE and Western blotting method; format: functional, cell-based; method in brief: as §4
MDA-MB-231 [7] = test: Antitumor activity against human MDA-MB-231 cells xenografted in nude mouse assessed as increase in Bax protein expression at 20 mg/kg, ip dosed once daily for 5 days per week for 28 days by SDS-PAGE and Western blotting method
MCF7 [8] = test: Growth inhibition of human MCF7 cells by MTT assay; format: functional; method in brief: as §3
Mus musculus = test: Toxicity in human MDA-MB-231 cells xenografted athymic nude mouse assessed as induction of toxic signs at 20 mg/kg, ip dosed once daily for 5 days per week for 28 days; conditions: in vivo
LNCaP [9] = test: Reduction in Mnk2 protein expression in human LNCAP cells at 0.6 uM to 20 uM after 24 hrs by SDS-PAGE and Western blotting method; format: functional, cell-based
Method in brief: (§5)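 LNCaP cells (RPMI 1640, 10% FBS) exposed 24 h to 0.6–20 μM, DMSO vehicle control; equal protein on SDS–PAGE, immunoblotted for fAR, Mnk1/2, peIF4E, cyclin D1 and cleaved PARP; β-actin reprobe for loading.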

MDA-MB-231 [10] = test: Antitumor activity against human MDA-MB-231 cells xenografted in SCID mouse assessed as inhibition of tumor growth at 20 mg/kg, ip dosed once daily for 5 days per week for 28 days; format: functional; conditions: MDA-MB-231, ip, in the assay text read “athymic nude mouse” for “SCID mouse”, route intraperitoneal, read-out: TGI
Method in brief: (§6)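 Athymic nude female mice with subcutaneous MDA-MB-231 tumors (10 × 10⁶ cells; ~100 mm³ at randomization, n = 6/group) dosed ip once daily, 5 days/week for 28 days, in 40% β-cyclodextrin/ddH₂O; vehicle controls. %T/C computed as median tumor volume treated vs control at day 28 × 100. Body weight monitored.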

MDA-MB-231 [11] = test: Antitumor activity against human MDA-MB-231 cells xenografted in nude mouse assessed as increase in Bad protein expression at 20 mg/kg, ip dosed once daily for 5 days per week for 28 days by SDS-PAGE and Western blotting method
LNCaP [12] = test: Reduction in Mnk1 protein expression in human LNCAP cells at 0.6 uM to 20 uM after 24 hrs by SDS-PAGE and Western blotting method; format: functional, cell-based; method in brief: as §5
LNCaP [13] = test: Induction of apoptosis in human LNCAP cells assessed as increase in c-PARP formation at 0.6 uM to 20 uM after 24 hrs by SDS-PAGE and Western blotting method; format: functional, cell-based; method in brief: as §5
MDA-MB-468 [14] = test: Growth inhibition of human MDA-MB-468 cells by MTT assay; format: functional; method in brief: as §3
MDA-MB-231 [15] = test: Induction of apoptosis in human MDA-MB-231 cells assessed as increase in c-PARP formation at 0.63 uM to 20 uM after 24 hrs by SDS-PAGE and Western blotting method; format: functional, cell-based; method in brief: as §4
MDA-MB-468 [16] = test: Reduction in Mnk2 protein expression in human MDA-MB-468 cells at 0.63 uM to 20 uM after 24 hrs by SDS-PAGE and Western blotting method; format: functional, cell-based; method in brief: as §4
[17] = Growth inhibition of human PC3 cells by MTT assay; format: functional; conditions: PC-3; method in brief: as §3
MDA-MB-231 [18] = test: Reduction in Mnk2 protein expression in human MDA-MB-231 cells at 0.63 uM to 20 uM after 24 hrs by SDS-PAGE and Western blotting method; format: functional, cell-based; method in brief: as §4
LNCaP [19] = test: Induction of apoptosis in human LNCAP cells assessed as reduction in cyclin D1 levels at 0.6 uM to 20 uM after 24 hrs by SDS-PAGE and Western blotting method; format: functional, cell-based; method in brief: as §5
LNCaP [20] = test: Growth inhibition of human LNCAP cells by MTT assay; format: functional; method in brief: as §3
MDA-MB-231 [21] = test: Reduction in peIF4E protein expression in human MDA-MB-231 cells at 0.63 uM to 20 uM after 24 hrs by SDS-PAGE and Western blotting method; format: functional, cell-based; method in brief: as §2
MCF7 [22] = test: Induction of apoptosis in human MCF7 cells assessed as increase in c-PARP formation at 0.63 uM to 20 uM after 24 hrs by SDS-PAGE and Western blotting method; format: functional, cell-based; method in brief: as §4
MDA-MB-231 [23] = test: Antitumor activity against human MDA-MB-231 cells xenografted in nude mouse assessed as reduction in Bcl2 protein expression at 20 mg/kg, ip dosed once daily for 5 days per week for 28 days by SDS-PAGE and Western blotting method
MDA-MB-231 [24] = test: Antitumor activity against human MDA-MB-231 cells xenografted in SCID mouse assessed as tumor growth at 20 mg/kg, ip dosed once daily for 5 days per week for 28 days; format: functional; conditions: route intraperitoneal, in the assay text read “athymic nude mouse” for “SCID mouse”; method in brief: as §6

Row | SMILES | inhibition (PC-3) | inhibition (MDA-MB-231 [1]) | inhibition (MCF7 [2]) | GI50 [3] | Activity (MDA-MB-231 [4]) | inhibition (MDA-MB-468 [5]) | Activity (MDA-MB-231 [6]) | Activity (MDA-MB-231 [7]) | GI50 (MCF7 [8]) | Activity (Mus musculus) | inhibition (LNCaP [9]) | inhibition in vivo at 20 mg/kg (MDA-MB-231 [10]) | Activity (MDA-MB-231 [11]) | inhibition (LNCaP [12]) | Activity (LNCaP [13]) | GI50 (MDA-MB-468 [14]) | Activity (MDA-MB-231 [15]) | inhibition (MDA-MB-468 [16]) | GI50 [17] | inhibition (MDA-MB-231 [18]) | other results
1 | CC1=C(/C=C/C(C)=C/C=C/C(C)=C\C(=O)NCc2ccc(O)cc2)C(C)(C)CCC1n1ccnc1 (configuration not stated) | Active | Active | Dose-dependent effect | 1860 nM | Active | Dose-dependent effect | inactive | Active | 160 nM | Non-toxic | Dose-dependent effect | 85.4% | Active | Dose-dependent effect | Active | 2700 nM | Dose-dependent effect | Dose-dependent effect | 3540 nM | Dose-dependent effect | Activity (LNCaP [19]): Active; GI50 (LNCaP [20]): 1690 nM; inhibition (MDA-MB-231 [21]): Dose-dependent effect; Activity (MCF7 [22]): Dose-dependent effect; Activity (MDA-MB-231 [23]): Active; T/C (MDA-MB-231 [24]): 14.6%
2 | CC1=C(/C=C/C(C)=C/C=C/C(C)=C\C(=O)Nc2cccc(F)c2)C(C)(C)CCC1n1ccnc1 (configuration not stated) | Active | Active | Dose-dependent effect | 2040 nM | Active | Dose-dependent effect | inactive | Active | 5490 nM | Non-toxic | Dose-dependent effect | 85.4% | Active | Dose-dependent effect | Active | 6760 nM | Dose-dependent effect | Dose-dependent effect | 5620 nM | Dose-dependent effect | Activity (LNCaP [19]): Active; GI50 (LNCaP [20]): 2690 nM; inhibition (MDA-MB-231 [21]): Dose-dependent effect; Activity (MCF7 [22]): Dose-dependent effect; Activity (MDA-MB-231 [23]): Active; T/C (MDA-MB-231 [24]): 14.6%
